Published values gathered from unrelated publications.
Lines come from different studies, so protocols differ.
Target: Serine/threonine-protein kinase PAK 3 (PAK3, Homo sapiens, UniProt O75914)

Clc1ccc(Nc2nnc(Cc3ccncc3)c3ccccc23)cc1
remaining signal (cell-free assay; 0.5 µM): 107%

Cc1sc(C(=O)NC2COC2)cc1-n1cc(NC(=O)Nc2c(F)cccc2Cl)cn1
remaining activity (enzyme activity; inhibitor; 10 µM): 114%

CNC(=O)Nc1ccc2c(c1)CC[C@@]21OC(=O)N(CC(=O)N(Cc2ccc(F)cc2)[C@@H](C)C(F)(F)F)C1=O
remaining binding (cell-free assay; competition with immobilised ligand; 1 µM): 91%

Cc1ccc(Nc2nccc(N(C)c3ccc4c(C)n(C)nc4c3)n2)cc1S(N)(=O)=O
inhibition (enzyme activity; inhibitor; 0.3 µM): 29%

CC(C)(C)c1nc2c(s1)c1nc(N)ncc1c1ccc(NS(=O)(=O)c3c(F)cccc3F)c(F)c12
remaining activity (enzyme activity; inhibitor; radiometric; 1 µM): 87%

O=C(Nc1cnn(-c2csc(C(=O)NC3COC3)c2)c1)Nc1ccccc1Cl
remaining activity (enzyme activity; inhibitor; 5 µM): 97.4%

CNC(=O)c1cc(Oc2ccc(NC(=O)Nc3ccc(Cl)c(C(F)(F)F)c3)cc2)ccn1
inhibition (enzyme activity; inhibitor; 10 µM): 74%

O=C(N[C@H]1CCCCC/C=C\C2C[C@@]2(C(=O)O)NC(=O)[C@@H]2C[C@@H](Oc3ccncc3)CN2C1=O)OC1CCCC1 (stereo partly shown)
remaining binding (binding; competition with immobilised ligand; 1 µM): 88%

CCCOc1ccc(OC)c(F)c1C(=O)c1ccc(C(=O)N[C@@H]2CNC[C@H]2NC(=O)c2ccc3[nH]ncc3c2)cc1
remaining activity (enzyme activity; inhibitor; 10 µM): 51%

N#CC1(c2ccccn2)CCN(Cc2cc(C(=O)N3CCCC3)c(=O)n3ccccc23)CC1
remaining binding (cell-free assay; competition with immobilised ligand; 1 µM): 100%

COc1cc2ncnc(Nc3ccc(Oc4ccccc4)cc3C)c2cc1OC
inhibition (enzyme activity; inhibitor; 1 µM): 3%

O=C(Nc1cccnn1)N1CC(C/C=C/c2cncc(Oc3ccc(C(F)(F)F)cn3)n2)C1
remaining binding (cell-free assay; competition with immobilised ligand; 1 µM): 100%

O=C1NC(=O)c2cc(Nc3ccc(F)cc3)c(Nc3ccc(F)cc3)cc21
remaining signal (cell-free assay; 0.5 µM): 99.4%

COc1cc(Cl)c(C(=O)N[C@@H](CN[C@H]2CC[C@@H](N)CC2)Cc2ccc(C#N)cc2)cc1-c1ccc(CN[C@H](C)c2ccc(C)cc2)o1
remaining activity (enzyme activity; inhibitor; 1 µM): 101%

C[S+]([O-])c1ccc(-c2nc(-c3ccncc3)c(-c3ccc(F)cc3)[nH]2)cc1 (stereo not shown)
remaining signal (cell-free assay; 0.5 µM): 102%

Cc1nc(C2CCN(C(=O)c3ccc(OC(F)(F)F)cc3N)CC2)c2ncc(N3CCN(C)CC3)cc2n1
remaining binding (cell-free assay; competition with immobilised ligand; 1 µM): 100%

Cc1ccc(C(=O)NCc2ccsc2)cc1C#Cc1cn(C(C)C)c2ncnc(N)c12
activity vs control (enzyme activity; inhibitor; 1 µM): 78%

CC(C)CC(=O)N1CCc2nc(-c3ccc(Br)cc3)nc(N(C)Cc3ccccc3)c2C1
remaining binding (cell-free assay; competition with immobilised ligand; 0.1 µM): 100%

CN1CC(Oc2cnc(C#N)cc2-c2ccn3nc(NC(=O)C4CC4)cc3c2)C1
inhibition (enzyme activity; inhibitor; 1 µM): -10%
